Measurements as given in ChEMBL document CHEMBL4613231 (Bioorg Med Chem, 2020).

Experiments:
[1] = target: T1, Tyrosyl-DNA phosphodiesterase 1 (Homo sapiens, UniProt Q9NUW8); experiment: Inhibition of TDP1 (unknown origin) using 5'-(5,6 FAM-AAC GTC AGG GTC TTC C- BHQ1)-3' as substrate measured for every 1 min by fluorescence based assay
Outline: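 TDP1 buffer (50 mM Tris-HCl pH 8.0, 50 mM NaCl, 7 mM β-mercaptoethanol) with FAM/BHQ1 quenched biosensor at 50 nM final and inhibitor over a concentration range. Started by adding TDP1 (1.5 nM), 26 °C, fluorescence (Ex485/Em520) read every 1 min. Linear-phase slope compared with DMSO control, IC50 taken from concentration-response curves, at least three independent experiments.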

[2] = target: T1, Tyrosyl-DNA phosphodiesterase 1; experiment: Inhibition of TDP1 (unknown origin) using 5'-(5,6 FAM-AAC GTC AGG GTC TTC C- BHQ1)-3' as substrate measured after 20 mins by gel-based assay
Outline: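 Reaction (200 μL) in TDP1 buffer (50 mM Tris-HCl pH 8.0, 50 mM NaCl, 7 mM β-mercaptoethanol) with FAM/BHQ1 biosensor oligo at 50 nM final and inhibitor at various concentrations. Started with TDP1 at 1.5 nM final, run 20 min at room temperature, stopped with loading buffer. Products separated by denaturing PAGE, scanned and quantified, and IC50 derived.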

[3] = (§1) Cytotoxicity against human T98G cells assessed as reduction in cell viability after 72 hrs by MTT assay; assay type: cell-based; details: T98G cells
Outline: (§2)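 Cells plated at ~2000 per well, grown 24h at 37 °C in IMDM (5% CO2), then exposed to compounds at 1, 5, 20 and 100 µM for 72h. Viable cells quantified by colorimetric MTT test; CC50 taken as mean of three independent experiments.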

[4] = (§3) Cytotoxicity against human MCF7 cells assessed as reduction in cell viability after 72 hrs by MTT assay; assay type: cell-based; details: MCF7 cells; outline: as §2
[5] = (§4) Cytotoxicity against human WI38 cells assessed as reduction in cell viability after 72 hrs by MTT assay; assay type: cell-based, WI-38; details: WI-38 cells; outline: as §2
[6] = test system: T98G; experiment: Cytotoxicity against human T98G cells at 1 uM after 72 hrs in presence of topotecan by MTT assay; assay type: cell-based
[7] = test system: WI-38; experiment: Cytotoxicity against human WI38 cells at 1 uM after 72 hrs in presence of topotecan by MTT assay; assay type: cell-based; details: wi-38, 72 h
[8] = test system: WI-38; experiment: as §4; assay type: cell-based; details: wi-38, 72 h; outline: as §2
[9] = test system: T98G; experiment: as §1; assay type: cell-based; details: t98g, 72 h; outline: as §2
[10] = test system: MCF7; experiment: as §3; assay type: cell-based; details: mcf7, 72 h; outline: as §2
[11] = test system: A549; experiment: Cytotoxicity against human A549 cells assessed as reduction in cell viability after 72 hrs by MTT assay; assay type: cell-based; details: a549, 72 h; outline: as §2

T1 sequence (Q9NUW8 whole entry): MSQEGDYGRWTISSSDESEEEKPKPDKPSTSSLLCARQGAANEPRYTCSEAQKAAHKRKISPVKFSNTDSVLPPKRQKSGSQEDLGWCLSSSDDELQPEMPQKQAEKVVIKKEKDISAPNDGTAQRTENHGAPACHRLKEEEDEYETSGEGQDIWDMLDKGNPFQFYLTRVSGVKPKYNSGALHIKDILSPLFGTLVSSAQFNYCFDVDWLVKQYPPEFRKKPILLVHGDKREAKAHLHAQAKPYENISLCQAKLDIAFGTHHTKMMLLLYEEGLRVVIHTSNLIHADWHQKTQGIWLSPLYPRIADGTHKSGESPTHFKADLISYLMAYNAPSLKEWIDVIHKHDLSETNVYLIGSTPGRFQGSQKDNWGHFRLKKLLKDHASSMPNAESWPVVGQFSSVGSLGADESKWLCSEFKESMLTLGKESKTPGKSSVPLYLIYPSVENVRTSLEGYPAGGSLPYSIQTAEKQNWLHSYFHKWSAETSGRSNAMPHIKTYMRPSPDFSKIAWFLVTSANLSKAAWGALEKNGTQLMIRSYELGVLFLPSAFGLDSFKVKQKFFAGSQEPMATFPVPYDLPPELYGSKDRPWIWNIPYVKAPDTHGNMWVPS

Compound	IC50 [1]	other results
Cc1c(CC(=O)N[C@@H](CSCc2ccccc2)C(=O)O)c(=O)oc2c(C)c3occ(-c4ccc(F)cc4)c3cc12	1.06 µM	IC50 [2]: 1.75 µM; CC50 at 72 h [3]: 66 µM; CC50 at 72 h [4]: 80 µM
CC(C)C[C@H](N)C(=O)N1CCC(C(=O)N[C@@H](Cc2ccccc2)C(=O)NCc2ccccc2F)CC1	> 100 µM	
Cc1oc2c(C)c3oc(=O)c(CC(=O)NCC(=O)O)c(C)c3cc2c1-c1ccccc1	> 100 µM	
O=C(NCCC1=CCCCC1)c1cc2c([nH]c3ccccc32)c(-c2ccc3c(c2)OCO3)n1	1.3 µM	
CCCc1cc(=O)oc2c(C)c(OCC(=O)NC(Cc3c[nH]c4ccc(O)cc34)C(=O)O)ccc12 (configuration not stated)	5.6 µM	
COc1cccc2cc(-c3cc(=O)oc4cc(OCC(C)=O)ccc34)c(=O)oc12	7.6 µM	
Cc1c(CCC(=O)N[C@@H](CSCc2ccccc2)C(=O)O)c(=O)oc2cc3oc4c(c3cc12)CCCC4	15.4 µM	
COc1cccc2cc(-c3cc(=O)oc4c(C)c(OCc5ccc(Cl)cc5)ccc34)c(=O)oc12	0.36 µM	CC50 at 72 h [5]: 60 µM; CC50 at 72 h [3]: 16 µM; CC50 at 72 h [4]: 17 µM; Activity [6]: Toxic; Activity [7]: Toxic
O=c1cc(-c2cc3ccccc3oc2=O)c2ccc(OCc3c(Cl)cccc3Cl)cc2o1	0.099 µM	Activity [8]: Non-Toxic; Activity [9]: Non-Toxic; Activity [10]: Non-Toxic; Activity [11]: Non-Toxic; Activity [6]: Toxic; Activity [7]: Toxic
COc1ccc(-c2cc(=O)oc3cc(OCC(=O)N[C@H](C(=O)O)c4ccccc4)ccc23)cc1	12.9 µM	
O=c1cc(-c2cc3ccccc3oc2=O)c2ccc(OCc3ccccc3Cl)cc2o1	0.28 µM	CC50 at 72 h [3]: 16 µM
CC(C)OCCCNC(=O)c1cc2c([nH]c3ccccc32)c(-c2ccc3c(c2)OCO3)n1	3.1 µM	
O=C(COc1cc2oc(=O)cc(-c3ccccc3)c2cc1Cl)NC[C@H]1CC[C@H](C(=O)O)CC1	> 100 µM	
Cc1c(Cc2ccccc2)c(=O)oc2cc(OCC(=O)N[C@@H](CSCc3ccccc3)C(=O)O)ccc12	3.5 µM	
O=c1cc(-c2cc3ccccc3oc2=O)c2ccc(OCc3cccc4ccccc34)cc2o1	0.27 µM	
O=C(NCCc1c[nH]c2ccccc12)c1cc2c([nH]c3ccccc32)c(-c2ccc3c(c2)OCO3)n1	0.98 µM	
Cc1c(CC(=O)NC(Cc2ccc(Cl)cc2)C(=O)O)c(=O)oc2c(C)c3occ(-c4ccc(F)cc4)c3cc12 (configuration not stated)	0.85 µM	
